Source: ChEMBL document CHEMBL5126632, “Balancing Affinity, Selectivity, and Cytotoxicity of Hydrazone-Based G-Quadruplex Ligands for Activation of Interferon β Genes in Cancer Cells” (J Med Chem, 2022)
pEC50, pIC50, pKd: −log10 of the molar value. Calls of active or inactive are those of the source. The rule behind the calls is not given here.

Legend:
[1] = Cytotoxicity against mouse MNMCA1 cells assessed as cell survival preincubated for 24 hrs with compound further incubated for 48 hrs in drug free medium by MTT assay; type: functional, cell-based
Procedure, shortened: (§1)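 Exponentially growing cells seeded and treated 24 h after seeding with increasing concentrations for 24 h. Cells then recovered 48 h in drug-free medium. MTT added for 1 h at 37 °C, formazan dissolved in DMSO, absorbance read at 540 nm. IC50 from linear regression. Means ± SEM of two independent experiments in triplicate.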

[2] = target: Quadruplex DNA; assay: Binding affinity toc-myc G4 quadruplex d(TTAGGGTTAGGGTTAGGGTTAGGGTT) DNA (unknown origin) assessed as dissociation constant by Microscale thermophoresis analysis; type: nucleic-acid assay
Procedure, shortened: (§2)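 MST with Cy5.5-labelled G4 oligonucleotide held at 20 nM, folded in 5 mM potassium phosphate pH 7.0 with 20 mM KCl plus 0.1% Tween. Ligand in 1:2 serial dilution mixed 1:1 with DNA, 20% DMSO final. Kd taken from binding curves.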

[3] = Stabilization of F-c-kit1-T (unknown origin) assessed as difference in melting temperature t1/2 in presence of d(CGC GAA TTC GCG TIT CGC GAA TTC GCG) DNA hairpin (unknown origin) measured at 1:15 G4 to hairpin DNA ratio by FRET assay
Procedure, shortened: (§3)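 FRET melting of 0.2 μM prefolded FAM/TAMRA dual-labelled c-kit1 G4 in 5 mM K phosphate pH 7.0 with 20 mM KCl. Ligand was added at 2 molar equiv, with unlabelled hairpin competitor at 3 or 10 μM final (15 or 50 equiv relative to G4). FAM emission was read at 520 nm (excitation 492 nm) while heating at 0.2 °C/min over 15–90 °C. ΔT1/2 is relative to no ligand; at least duplicate, averaged.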

[4] = system: Quadruplex DNA; assay: Stabilization of c-myc G4 quadruplex d(TTAGGGTTAGGGTTAGGGTTAGGGTT) DNA (unknown origin) assessed as thermal stability by measuring difference in melting temperature t1/2 by circular dichroism spectroscopy (reference value: 72 +/- 0.5 degC); type: nucleic-acid assay
[5] = system: U2OS; assay: Induction of DNA damage in human U2OS cells assessed as fold increase in gammaH2AX phosphorylation at […] by measuring fold change at 10 uM incubated for 24 hrs by immunofluorescence microscopy; type: functional
Procedure, shortened: (§4)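 U2OS cells treated 24 h. Fixed with 4% formaldehyde, permeabilized with 0.5% Triton X-100, blocked with 8% BSA, stained with anti-γH2AX (1:500) and Alexa Fluor 594 secondary, DAPI counterstain. Fluorescence microscopy signal quantified as fold over untreated.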

[6] = system: U2OS; assay: Cytotoxicity against human U2OS cells assessed as cell survival preincubated for 24 hrs with compound further incubated for 48 hrs in drug free medium by MTT assay; type: functional, cell-based; procedure, shortened: as §1
[7] = target: Quadruplex DNA; assay: Binding affinity to c-kit1 G4 quadruplex d(DNA AGGGAGGGCGCTGGGAGGAGGG) DNA (unknown origin) assessed as dissociation constant by Microscale thermophoresis analysis; type: nucleic-acid assay; procedure, shortened: as §2
[8] = system: U2OS; assay: Induction of DNA damage in human U2OS cells assessed as increase in gammaH2AX phosphorylation at S139 incubated for 24 hrs by immunofluorescence microscopy; type: functional, cell-based; details: read-out: IC50 (the source's name); procedure, shortened: as §4
[9] = system: Quadruplex DNA; assay: Stabilization of human Tel26 G4 quadruplex DNA assessed as thermal stability by measuring difference in melting temperature t1/2 by circular dichroism spectroscopy; type: nucleic-acid assay
[10] = system: Quadruplex DNA; assay: Stabilization of F-c-kit1-T quadruplex DNA (unknown origin) by measuring difference in melting temperature t1/2 by FRET assay; type: nucleic-acid assay
Procedure, shortened: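 FRET melting of 0.2 μM prefolded FAM/TAMRA-labelled c-kit1 in 5 mM potassium phosphate pH 7.0 with 20 mM KCl, with ligand at 2 molar equiv. Unlabelled hairpin competitor added at 3 or 10 μM (15 or 50 equiv). FAM emission at 520 nm (excitation 492 nm) followed from 15 to 90 °C at 0.2 °C/min. ΔT1/2 versus no ligand. At least duplicate.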

[11] = system: Quadruplex DNA; assay: Stabilization of c-kit2 G4 quadruplex d(CGGGCGGGCGCTAGGGAGGGT) DNA (unknown origin) assessed as thermal stability by measuring difference in melting temperature t1/2 by circular dichroism spectroscopy (reference value: 61.5 +/- 0.5 degC); type: nucleic-acid assay
[12] = Stabilization of d(CGC GAA TTC GCG TIT CGC GAA TTC GCG) DNA hairpin (unknown origin) assessed as thermal stability by measuring difference in melting temperature t1/2 by circular dichroism spectroscopy (reference value: 75.4 +/- 0.2 degC)
Procedure, shortened: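 CD melting of 15 μM annealed hairpin duplex in 5 mM K phosphate pH 7.0 with 20 mM KCl, with or without ligand at 2 molar equiv added to the folded DNA. The signal was followed at 252 nm from 20 to 100 °C at 1 °C/min, with T1/2 taken from a curve fit. ΔT1/2 is relative to DNA alone; duplicate runs, averaged.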

[13] = Genotoxicity in mouse MNMCA1 cells assessed as induction of micronuclei formation at 5 uM incubated for 24 hrs by measuring fold change by DAPI staining based analysis; type: toxicity, cell-based; details: mnmca1, 24 h
[14] = Stabilization of F-c-kit1-T (unknown origin) assessed as difference in melting temperature t1/2 in presence of d(CGC GAA TTC GCG TIT CGC GAA TTC GCG) DNA hairpin (unknown origin) measured at 1:50 G4 to hairpin DNA ratio by FRET assay; procedure, shortened: as §3
[15] = system: Quadruplex DNA; assay: Stabilization of c-kit1 G4 quadruplex d(DNA AGGGAGGGCGCTGGGAGGAGGG) DNA (unknown origin) assessed as thermal stability by measuring difference in melting temperature t1/2 by circular dichroism spectroscopy (reference value: 54 +/- 0.5 degC); type: nucleic-acid assay
[16] = target: Quadruplex DNA; assay: Binding affinity to c-kit2 G4 quadruplex d(CGGGCGGGCGCTAGGGAGGGT) DNA (unknown origin) assessed as dissociation constant by Microscale thermophoresis analysis; type: nucleic-acid assay; procedure, shortened: as §2
[17] = Genotoxicity in mouse MNMCA1 cells assessed as induction of micronuclei formation measured after 24 hrs by DAPI staining based analysis; type: toxicity, cell-based; details: mnmca1, 24 h
[18] = system: Quadruplex DNA; assay: Stabilization of G4 quadruplex DNA in human U2OS cells assessed as BG4 foci formation by measuring fold increase in G4 structure at 10 uM by immunofluorescence microscopy; type: cell-based
Procedure, shortened: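 U2OS cells on coverslips treated for […]. Fixed in methanol/acetic acid 3:1, permeabilized with 0.1% Triton X-100, blocked in 2% milk. Stained with 0.5 μg BG4 for 2 h, then anti-FLAG and Alexa Fluor 488 secondary. Signal quantified as fold over untreated.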

[19] = target: Quadruplex DNA; assay: Displacement of thiazole orange from c-kit2 G4 quadruplex d(CGGGCGGGCGCTAGGGAGGGT) DNA (unknown origin) assessed as relative affinity by fluorescent intercalator displacement assay; type: nucleic-acid assay
Procedure, shortened: (§5)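 G4 DNA at 0.25 μM with 0.5 μM thiazole orange in 5 mM potassium phosphate pH 7.0 containing 20 mM KCl (LiCl for c-myc), 20 °C. Ligand titrated from 0.5 to 20 molar equiv with 3 min equilibration per addition. Excitation 485 nm, emission 500–650 nm. %displacement = 100 − (F/F0×100); DC50 is the concentration displacing 50% TO. Duplicate titrations.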

[20] = system: MNMCA1; assay: Activation of IFN-beta in mouse MNMCA1 cells at 15 to 30 uM pretreated for 24 hrs followed by 48 hrs of drug recovery by ELISA; type: functional, cell-based; details: dose 15-30 µM, time 72.0 hrs
Procedure, shortened: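 MNMCA1 cells treated 24 h with compound at 15 or 30 μM, then 48 h recovery in fresh drug-free medium. IFN-B protein measured by ELISA in collected culture supernatants.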

[21] = target: Quadruplex DNA; assay: Displacement of thiazole orange from c-kit1 G4 quadruplex d(DNA AGGGAGGGCGCTGGGAGGAGGG) DNA (unknown origin) assessed as relative affinity by fluorescent intercalator displacement assay; type: nucleic-acid assay; procedure, shortened: as §5
[22] = target: Quadruplex DNA; assay: Displacement of thiazole orange from c-myc G4 quadruplex d(TTAGGGTTAGGGTTAGGGTTAGGGTT) DNA (unknown origin) assessed as relative affinity by fluorescent intercalator displacement assay; type: nucleic-acid assay; procedure, shortened: as §5

Structure (SMILES) | pIC50 [1] | pKd [2] | ΔTm [3] | ΔTm [4] | fold change (FC) [5] | pIC50 [6] | pKd [7] | pEC50 [8] | ΔTm [9] | ΔTm [10] | ΔTm [11] | ΔTm [12] | fold change (FC) [13] | ΔTm [14] | ΔTm [15] | pKd [16] | further results
OCc1c(-c2ccccc2)nc2n1ccc1nc(-c3ccccc3)c(/C=N/NC3=NCCN3)n12 | 4.92 | 4.43 | 7.8 °C | 1.7 °C | 1.55 | 4.61 | 5.10 | 4.62 | 2 °C | 8 °C | 14.7 °C | 1.3 °C | 2.5 | 8.4 °C | 7.1 °C | 5.60 | –
N=C(N)N/N=C/c1c(-c2ccccc2)nc2ccn3c(CO)c(-c4ccccc4)nc3n12 | 4.45 | 5.10 | 11.1 °C | 2.8 °C | 2.32 | 4.84 | 5.70 | 4.85 | 1.8 °C | 10 °C | 18.6 °C | 2.3 °C | 2.5 | 12.1 °C | 9.7 °C | 5.89 | –
Cc1ccc(-c2nc3ccn4c(/C=N/NC(=N)N)c(-c5ccccc5)nc4n3c2/C=N/NC(=N)N)cc1 | 4.41 | 5.82 | 22.2 °C | 16.9 °C | – | 4.33 | 7.52 | 4.34 | 4.8 °C | 25.4 °C | > 30 °C | 1.3 °C | – | 19.2 °C | 18.2 °C | 7.40 | fold change (FC) [17]: 0.4; fold change (FC) [18]: 2.4; pIC50 [19]: 5.85; Activity [20]: Active; pIC50 [21]: 5.85; pIC50 [22]: 5.80
